In brackets after ≈: the same amount, converted by molar mass.
Columns and labels:
[1] = Fraction unbound in dog plasma by equilibrium dialysis; type: ADME, cell-free, Canis lupus familiaris
[2] = Half life in dog at 0.5 mg/kg, iv or 1 mg/kg, po; type: ADME, organism-based, Canis lupus familiaris; conditions: in vivo
Outline: (§1)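 Single IV dose of 0.5 mg/kg and oral dose of 1 mg/kg in rat and dog. Both routes were formulated in 5% DMSO:95% hydroxypropyl β-cyclodextrin (30% w/v), at 1 mL/kg IV and 4 mL/kg PO.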

[3] = Clearance in rat at 0.5 mg/kg, iv or 1 mg/kg, po; type: ADME, organism-based; conditions: in vivo; outline: as §1
Estrogen receptor [4] = biological target: T1, Estrogen receptor (Homo sapiens, UniProt P03372); assay: Binding affinity to recombinant human GST-tagged ERalpha LBD expressed in baculovirus-infected insect cells by lantha screen assay
T1 sequence (P03372 whole entry): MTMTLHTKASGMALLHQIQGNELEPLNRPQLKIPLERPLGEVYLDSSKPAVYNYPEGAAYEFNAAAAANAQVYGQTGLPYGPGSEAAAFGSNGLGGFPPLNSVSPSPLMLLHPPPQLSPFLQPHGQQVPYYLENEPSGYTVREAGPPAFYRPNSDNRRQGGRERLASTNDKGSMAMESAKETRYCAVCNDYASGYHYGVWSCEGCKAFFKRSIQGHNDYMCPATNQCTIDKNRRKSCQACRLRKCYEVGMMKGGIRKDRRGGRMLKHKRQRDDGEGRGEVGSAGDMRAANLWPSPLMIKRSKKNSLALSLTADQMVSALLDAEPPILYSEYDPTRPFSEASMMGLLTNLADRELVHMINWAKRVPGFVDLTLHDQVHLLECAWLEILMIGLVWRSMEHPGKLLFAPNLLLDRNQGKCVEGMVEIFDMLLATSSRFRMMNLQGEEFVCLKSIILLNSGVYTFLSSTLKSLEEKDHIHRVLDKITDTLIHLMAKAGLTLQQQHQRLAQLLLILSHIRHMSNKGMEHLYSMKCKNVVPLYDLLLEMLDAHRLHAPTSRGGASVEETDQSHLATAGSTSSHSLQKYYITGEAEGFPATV

[5] = Intrinsic clearance in rat hepatocytes assessed per million cells; type: ADME, cell-based, Hepatocyte; conditions: read-out: CLH
Outline: (§2)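 Rate of metabolism (µl/min/10⁶ cells) measured from DMSO stock in isolated hepatocytes diluted to 1x10⁶ cells/mL.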

[6] = Intrinsic clearance in human hepatocytes assessed per million cells; type: ADME, cell-based, Hepatocyte; conditions: read-out: CLH; outline: as §2
[7] = Solubility of the compound in phosphate buffer at pH 7.4 after 24 hrs; type: physicochemical
Outline: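 Solubility in aqueous phosphate buffer at pH 7.4 after 24 h at 25 °C.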

[8] = Stability in pH 7.4 deuterated buffer assessed as compound remaining after 8 days by 1H NMR spectroscopy; type: physicochemical; conditions: pH 7.4, 192 h
Outline: (§3)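 Compound diluted from a 25 mM DMSO-d6 stock to a final 1 mM in each deuterated buffer. Followed by ¹H NMR (500 MHz, water suppression, 64 scans) and LC-MS at 0, 24, 72 and 192 h (8 days).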

[9] = Oral bioavailability in rat at 1 mg/kg; type: ADME, organism-based; conditions: in vivo; outline: as §1
[10] = Half life in rat at 0.5 mg/kg, iv or 1 mg/kg, po; type: ADME, organism-based; conditions: in vivo; outline: as §1
Estrogen receptor [11] = biological target: T1, Estrogen receptor; assay: Induction of ERalpha degradation in human MCF7 cells after 18 to 24 hrs by in multiplexed cell assay; type: cell-based
Outline: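 MCF-7 cells were kept at 37 °C, 5% CO₂ in phenol red-free RPMI1640 with 5% charcoal-stripped FCS and 2 mmol/L glutamine. Compounds came from 10 mmol/L DMSO stocks.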

[12] = Apparent permeability in human Caco2 cells at 10 uM; type: ADME, cell-based; conditions: Caco-2
Outline: (§4)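 Compound at 10 μM incubated on cultured Caco-2 or MDCK cells. Permeability was measured apical-to-basolateral and basolateral-to-apical, and efflux ratio was taken as (B to A)/(A to B).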

[13] = Efflux ratio of apparent permeability in human Caco2 cells at 10 uM; type: ADME, cell-based; conditions: Caco-2; outline: as §4
[14] = Glutathione reactivity in human liver microsomes assessed as GSH trapping ratio of compound to clozapine; type: ADME, Microsome
Outline: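 Glutathione trapping in human liver microsomes, expressed as a ratio to clozapine.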

Cytochrome P450 2D6 = Cytochrome P450 2D6 (Homo sapiens, UniProt P10635); assay: Inhibition of CYP2D6 in human liver microsomes; type: ADME
Outline: (§5)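 High-throughput human liver microsome assay across a panel of five CYP isoforms, giving IC50.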

[15] = Apparent permeability in MDCK cells at 10 uM; type: ADME, cell-based, Canis lupus familiaris; conditions: dog; outline: as §4
Cytochrome P450 1A2 = biological target: T2, Cytochrome P450 1A2 (Homo sapiens, UniProt P05177); assay: Inhibition of CYP1A2 in human liver microsomes; type: ADME; outline: as §5
T2 sequence (P05177 whole entry): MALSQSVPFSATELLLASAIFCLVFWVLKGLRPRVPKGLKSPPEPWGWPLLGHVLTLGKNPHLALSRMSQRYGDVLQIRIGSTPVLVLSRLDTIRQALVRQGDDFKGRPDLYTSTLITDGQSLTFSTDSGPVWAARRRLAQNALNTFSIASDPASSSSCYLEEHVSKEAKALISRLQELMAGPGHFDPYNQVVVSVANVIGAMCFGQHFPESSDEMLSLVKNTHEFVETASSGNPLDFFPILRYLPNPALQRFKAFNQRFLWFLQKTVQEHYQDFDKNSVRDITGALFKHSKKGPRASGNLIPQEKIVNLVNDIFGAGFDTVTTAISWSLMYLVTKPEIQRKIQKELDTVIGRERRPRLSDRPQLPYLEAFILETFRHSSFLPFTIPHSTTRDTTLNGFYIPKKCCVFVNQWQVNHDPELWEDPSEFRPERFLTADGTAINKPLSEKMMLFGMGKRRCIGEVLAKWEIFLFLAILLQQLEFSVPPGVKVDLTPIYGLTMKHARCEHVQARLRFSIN

[16] = Oral bioavailability in dog at 1 mg/kg; type: ADME, organism-based, Canis lupus familiaris; conditions: in vivo; outline: as §1
[17] = Lipophilicity, log D of the compound at pH 7.4 by shake flask method; type: physicochemical; conditions: buffer
Outline: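 Shake-flask measurement of logD at pH 7.4.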

[18] = Stability in pH 4 deuterated buffer assessed as compound remaining after 8 days by 1H NMR spectroscopy; type: physicochemical; conditions: pH 4, 192 h; outline: as §3
[19] = Intrinsic clearance in dog hepatocytes assessed per million cells; type: ADME, cell-based, Canis lupus familiaris, Hepatocyte; conditions: read-out: CLH; outline: as §2
[20] = AUC in rat at 1 mg/kg, po; type: ADME, organism-based; conditions: in vivo; outline: as §1
[21] = Efflux ratio of apparent permeability in MDCK cells at 10 uM; type: ADME, cell-based, Canis lupus familiaris; conditions: dog; outline: as §4
[22] = Volume of distribution at steady state in dog at 0.5 mg/kg, iv or 1 mg/kg, po; type: ADME, organism-based, Canis lupus familiaris; conditions: in vivo, read-out: Vdss; outline: as §1
[23] = Clearance in dog at 0.5 mg/kg, iv or 1 mg/kg, po; type: ADME, organism-based, Canis lupus familiaris; conditions: in vivo; outline: as §1
[24] = Volume of distribution at steady state in rat at 0.5 mg/kg, iv or 1 mg/kg, po; type: ADME, organism-based; conditions: in vivo, read-out: Vdss; outline: as §1
[25] = Fraction unbound in Alderley Park Han Wistar rat plasma by equilibrium dialysis; type: ADME, cell-free
Outline: (§6)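 Equilibrium dialysis from DMSO stock in 10% plasma, either Alderley Park Han Wistar rat plasma or human plasma.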

Cytochrome P450 2C19 = Cytochrome P450 2C19 (Homo sapiens, UniProt P33261); assay: Inhibition of CYP2C19 in human liver microsomes; type: ADME; outline: as §5
[26] = Stability in pH 10 deuterated buffer assessed as compound remaining after 8 days by 1H NMR spectroscopy; type: physicochemical; conditions: pH 10, 192 h; outline: as §3
[27] = Fraction unbound in mouse plasma by equilibrium dialysis; type: ADME, cell-free
[28] = Fraction unbound in 10% human plasma by equilibrium dialysis; type: ADME, cell-free; conditions: 10% plasma; outline: as §6
[29] = AUC in dog at 1 mg/kg, po; type: ADME, organism-based, Canis lupus familiaris; conditions: in vivo; outline: as §1

Sequence of Cytochrome P450 2D6 (P10635 whole entry, canonical isoform): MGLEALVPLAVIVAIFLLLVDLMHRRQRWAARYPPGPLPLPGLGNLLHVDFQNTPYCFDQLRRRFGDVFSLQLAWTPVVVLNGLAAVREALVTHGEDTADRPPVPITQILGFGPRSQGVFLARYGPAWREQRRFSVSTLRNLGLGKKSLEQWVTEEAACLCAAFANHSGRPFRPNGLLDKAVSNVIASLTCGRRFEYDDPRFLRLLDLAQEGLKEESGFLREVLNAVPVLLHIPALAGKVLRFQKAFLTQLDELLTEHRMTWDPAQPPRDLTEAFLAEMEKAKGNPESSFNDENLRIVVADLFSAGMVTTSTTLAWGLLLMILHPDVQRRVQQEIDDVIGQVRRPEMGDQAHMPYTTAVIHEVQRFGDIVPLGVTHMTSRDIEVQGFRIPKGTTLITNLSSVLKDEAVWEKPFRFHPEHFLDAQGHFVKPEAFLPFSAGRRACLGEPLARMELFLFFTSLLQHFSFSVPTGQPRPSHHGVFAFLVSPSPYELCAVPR
Sequence of Cytochrome P450 2C19 (P33261 whole entry): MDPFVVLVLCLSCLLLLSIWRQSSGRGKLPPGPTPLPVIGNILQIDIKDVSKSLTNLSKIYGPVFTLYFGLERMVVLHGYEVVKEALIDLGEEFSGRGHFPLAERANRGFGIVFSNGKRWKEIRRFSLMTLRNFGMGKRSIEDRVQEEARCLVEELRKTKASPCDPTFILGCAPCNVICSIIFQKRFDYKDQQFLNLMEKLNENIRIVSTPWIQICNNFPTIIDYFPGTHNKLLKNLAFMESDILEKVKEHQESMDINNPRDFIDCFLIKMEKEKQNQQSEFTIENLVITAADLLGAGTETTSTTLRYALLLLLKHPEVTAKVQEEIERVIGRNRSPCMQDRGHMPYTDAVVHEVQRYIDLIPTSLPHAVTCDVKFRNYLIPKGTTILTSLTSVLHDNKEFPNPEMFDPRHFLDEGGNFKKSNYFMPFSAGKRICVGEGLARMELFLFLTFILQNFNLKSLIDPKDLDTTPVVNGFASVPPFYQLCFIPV

fraction unbound [1]: 0.0087
half-life [2]: 6.8 h
clearance [3]: 32 mL/min/kg
IC50 (Estrogen receptor [4]): 1 nM
hepatocyte CLint [5]: 18 µL/min/1e6 cells
hepatocyte CLint [6]: 5 µL/min/1e6 cells
solubility at 24 h [7]: 810 µM (≈ 358 µg/mL)
Stability [8]: Stable
bioavailability [9]: 51%
half-life [10]: 1.3 h
IC50 (Estrogen receptor [11]): 1 nM
Papp at 10 µM [12]: 6.2 ×10⁻⁶ cm/s
efflux ratio at 10 µM [13]: 2.2
Ratio [14]: < 0.04
IC50 (Cytochrome P450 2D6): > 30000 nM
Papp at 10 µM [15]: 8.4 ×10⁻⁶ cm/s
IC50 (Cytochrome P450 1A2): > 30000 nM
bioavailability [16]: 45%
logD [17]: 2.5
Stability [18]: Stable
hepatocyte CLint [19]: 9.6 µL/min/1e6 cells
AUC [20]: 0.21 µM·h
efflux ratio at 10 µM [21]: 1.7
Vd [22]: 0.36 L/kg
clearance [23]: 2.8 mL/min/kg
Vd [24]: 1 L/kg
fraction unbound [25]: 0.022
IC50 (Cytochrome P450 2C19): > 30000 nM
Stability [26]: Stable
fraction unbound [27]: 0.012
fraction unbound [28]: 0.0092
AUC [29]: 6.6 µM·h
SMILES: COc1cc(/C=C/C(=O)O)ccc1[C@@H]1c2ccc3[nH]ncc3c2C[C@@H](C)N1CC(C)(F)F
